According to ChEMBL document CHEMBL3232922, “Discovery and SAR of 6-alkyl-2,4-diaminopyrimidines as histamine H₄ receptor antagonists” (J Med Chem, 2014):
The source made the active and inactive calls. No cut-off for these calls is given here.

Tests used:
Histamine H4 receptor [1] = target: T1, Histamine H4 receptor (Homo sapiens, UniProt Q9H3N8); test: Agonist activity at human H4 receptor; conditions: read-out: EC50
Histamine H4 receptor [2] = target: T1, Histamine H4 receptor; test: Antagonist activity at human histamine H4 receptor expressed in SK-N-MC cells assessed as reduction of histamine-induced inhibition of cAMP-mediated beta-galactosidase reporter gene activity treated 10 mins prior to histamine challenge by microplate reader analysis; type: functional, cell-based; conditions: read-out: pA2 (converted)
Histamine H4 receptor [3] = target: T2, Histamine H4 receptor (Mus musculus, UniProt Q91ZY2); test: Displacement of [3H]histamine from mouse histamine H4 receptor expressed in SK-N-MC cells after 45 mins by competition binding analysis; type: cell-based
T2 sequence (Q91ZY2 whole entry): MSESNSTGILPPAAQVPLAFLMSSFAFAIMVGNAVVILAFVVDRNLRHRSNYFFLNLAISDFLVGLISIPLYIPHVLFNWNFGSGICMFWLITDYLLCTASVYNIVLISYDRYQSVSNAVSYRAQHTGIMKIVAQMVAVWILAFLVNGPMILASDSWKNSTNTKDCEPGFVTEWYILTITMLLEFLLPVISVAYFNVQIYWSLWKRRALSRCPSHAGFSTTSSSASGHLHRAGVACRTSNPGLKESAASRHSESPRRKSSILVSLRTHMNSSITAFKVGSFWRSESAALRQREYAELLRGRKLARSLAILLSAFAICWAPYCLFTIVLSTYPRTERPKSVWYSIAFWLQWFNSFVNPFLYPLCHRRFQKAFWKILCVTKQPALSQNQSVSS
Outline: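 Transfected cells expressing the H4 receptor, competition against [3H]histamine. Ki is the geometric mean of at least three independent determinations (each in triplicate), calculated by the Cheng–Prusoff equation.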

Histamine H4 receptor [4] = target: T2, Histamine H4 receptor; test: Antagonist activity at mouse histamine H4 receptor expressed in SK-N-MC cells assessed as reduction of histamine-induced inhibition of cAMP-mediated beta-galactosidase reporter gene activity treated 10 mins prior to histamine challenge by microplate reader analysis; type: functional, cell-based; conditions: read-out: pA2 (converted)
Histamine H3 receptor = Histamine H3 receptor (Homo sapiens, UniProt Q9Y5N1); test: Displacement of [3H]N-alpha-methylhistamine from human recombinant histamine H3 receptor expressed in SK-N-MC cells after 45 mins by competition binding analysis; type: cell-based
Chain of Histamine H3 receptor (Q9Y5N1 whole entry): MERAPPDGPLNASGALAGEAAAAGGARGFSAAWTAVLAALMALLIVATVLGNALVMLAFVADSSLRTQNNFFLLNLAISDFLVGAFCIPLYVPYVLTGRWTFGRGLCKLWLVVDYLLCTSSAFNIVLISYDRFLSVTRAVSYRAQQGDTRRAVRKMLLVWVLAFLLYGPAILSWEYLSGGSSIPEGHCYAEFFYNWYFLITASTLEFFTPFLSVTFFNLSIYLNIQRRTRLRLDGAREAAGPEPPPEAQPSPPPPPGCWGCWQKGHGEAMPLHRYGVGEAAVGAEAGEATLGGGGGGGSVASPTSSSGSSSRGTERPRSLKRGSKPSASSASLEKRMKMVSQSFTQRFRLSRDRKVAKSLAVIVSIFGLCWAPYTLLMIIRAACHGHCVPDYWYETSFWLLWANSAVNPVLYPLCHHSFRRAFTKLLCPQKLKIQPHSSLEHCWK

[5] = Half life in human microsomes; type: ADME, Microsome
[6] = Half life in rat microsomes; type: ADME, Microsome
[7] = target: Voltage-gated inwardly rectifying potassium channel KCNH2 (Homo sapiens, UniProt Q12809); test: Inhibition of human ERG channel transfected in HEK293 cells assessed as reduction in delayed rectifier current by patch clamp assay; type: cell-based
Chain of Voltage-gated inwardly rectifying potassium channel KCNH2 (Q12809 whole entry): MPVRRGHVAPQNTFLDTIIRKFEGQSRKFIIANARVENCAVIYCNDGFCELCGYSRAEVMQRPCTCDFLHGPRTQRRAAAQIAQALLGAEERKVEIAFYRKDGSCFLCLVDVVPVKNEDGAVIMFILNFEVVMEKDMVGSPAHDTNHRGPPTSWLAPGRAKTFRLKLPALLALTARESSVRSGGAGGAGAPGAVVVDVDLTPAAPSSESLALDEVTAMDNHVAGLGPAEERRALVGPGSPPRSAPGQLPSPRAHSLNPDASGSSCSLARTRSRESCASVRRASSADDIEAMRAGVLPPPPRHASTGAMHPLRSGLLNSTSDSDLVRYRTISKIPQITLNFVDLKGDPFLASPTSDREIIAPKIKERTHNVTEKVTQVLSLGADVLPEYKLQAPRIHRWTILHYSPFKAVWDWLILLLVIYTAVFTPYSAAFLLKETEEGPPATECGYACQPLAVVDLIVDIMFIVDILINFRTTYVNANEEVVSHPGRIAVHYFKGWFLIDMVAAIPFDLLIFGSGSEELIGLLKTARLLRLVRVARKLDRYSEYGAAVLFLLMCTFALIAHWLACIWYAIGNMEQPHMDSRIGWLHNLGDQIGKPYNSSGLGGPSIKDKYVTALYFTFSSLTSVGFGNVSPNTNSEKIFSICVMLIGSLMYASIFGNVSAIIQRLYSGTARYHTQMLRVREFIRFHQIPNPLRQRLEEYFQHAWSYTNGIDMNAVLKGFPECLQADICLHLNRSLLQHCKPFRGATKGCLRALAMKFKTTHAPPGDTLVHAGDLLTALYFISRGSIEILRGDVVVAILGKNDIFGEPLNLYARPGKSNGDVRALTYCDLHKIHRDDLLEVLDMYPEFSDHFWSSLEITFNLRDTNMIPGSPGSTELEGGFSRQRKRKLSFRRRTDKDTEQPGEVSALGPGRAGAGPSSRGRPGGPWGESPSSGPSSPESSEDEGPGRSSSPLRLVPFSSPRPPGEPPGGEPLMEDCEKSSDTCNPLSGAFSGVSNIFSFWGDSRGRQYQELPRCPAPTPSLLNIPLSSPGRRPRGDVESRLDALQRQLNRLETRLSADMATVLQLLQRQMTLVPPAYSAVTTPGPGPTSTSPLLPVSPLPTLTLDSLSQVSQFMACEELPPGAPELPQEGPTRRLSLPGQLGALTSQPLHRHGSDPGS
Outline: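 The delayed rectifier current (IKr) was recorded in hERG-transfected HEK293 cells with the compound at 3 μM.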

[8] = Permeability from apical to basolateral side in human Caco cells; type: ADME, cell-based; conditions: Caco-2, read-out: permeability
[9] = Permeability from basolateral to apical side in human Caco cells; type: ADME, cell-based; conditions: Caco-2, read-out: permeability
[10] = Fraction unbound in human plasma; type: ADME, cell-free
[11] = Half life in rat at 2 mg/kg, iv; type: ADME, organism-based; design: dose 2 mg/kg, route intravenous; conditions: in vivo
[12] = AUC in rat at 2 mg/kg, iv; type: ADME, organism-based; design: dose 2 mg/kg, route intravenous; conditions: plasma
[13] = Clearance in rat at 2 mg/kg, iv; type: ADME, organism-based; design: dose 2 mg/kg, route intravenous; conditions: in vivo
[14] = Volume of distribution at steady state in rat at 2 mg/kg, iv; type: ADME, organism-based; design: dose 2 mg/kg, route intravenous; conditions: in vivo, read-out: Vdss
[15] = Oral bioavailability in rat at 10 mg/kg; type: ADME, organism-based; conditions: in vivo
[16] = Half life in rat at 10 mg/kg, po; type: ADME, organism-based; design: dose 10 mg/kg, route oral; conditions: in vivo
[17] = Cmax in rat at 10 mg/kg, po; type: ADME, organism-based; design: dose 10 mg/kg, route oral; conditions: in vivo
Mus musculus = test: Antiinflammatory activity in po dosed Balb/c mouse assessed as inhibition of LPS-induced TNF-alpha release at plasma concentration of 62.5 nM administered 30 mins prior to LPS challenge measured after 2 hrs by ELISA; type: functional, organism-based
Histamine H4 receptor [18] = target: T1, Histamine H4 receptor; test: Displacement of [3H]histamine from human recombinant histamine H4 receptor expressed in SK-N-MC cells after 45 mins by competition binding analysis; type: cell-based
[19] = AUC in Balb/c mouse at 20 mg/kg, po; type: ADME, organism-based; design: dose 20 mg/kg, route oral; conditions: plasma
[20] = AUC in Sprague-Dawley rat at 2 mg/kg, iv; type: ADME, organism-based; design: dose 2 mg/kg, route intravenous; conditions: plasma
[21] = AUC in Sprague-Dawley rat at 10 mg/kg, po; type: ADME, organism-based; design: dose 10 mg/kg, route oral; conditions: plasma
Canis familiaris = test: AUC in beagle dog at 2 mg/kg, iv; type: ADME, organism-based, Canis lupus familiaris, Plasma; design: dose 2 mg/kg, route intravenous; conditions: in vivo
[22] = AUC in beagle dog at 10 mg/kg, po; type: ADME, organism-based, Canis lupus familiaris; design: dose 10 mg/kg, route oral; conditions: plasma
Rattus norvegicus [23] = test: Clearance in Sprague-Dawley rat at 2 mg/kg, iv; type: ADME, organism-based; design: dose 2 mg/kg, route intravenous; conditions: in vivo
Rattus norvegicus [24] = test: Volume of distribution at steady state in Sprague-Dawley rat at 2 mg/kg, iv; type: ADME, organism-based; design: dose 2 mg/kg, route intravenous; conditions: in vivo
[25] = Volume of distribution at steady state in beagle dog at 2 mg/kg, iv; type: ADME, organism-based, Canis lupus familiaris; design: dose 2 mg/kg, route intravenous; conditions: in vivo, read-out: Vdss
[26] = Half life in Balb/c mouse at 20 mg/kg, po; type: ADME, organism-based; design: dose 20 mg/kg, route oral; conditions: in vivo
Rattus norvegicus [27] = test: Half life in Sprague-Dawley rat at 2 mg/kg, iv; type: ADME, organism-based; design: dose 2 mg/kg, route intravenous; conditions: in vivo
[28] = Half life in Sprague-Dawley rat at 10 mg/kg, po; type: ADME, organism-based; design: dose 10 mg/kg, route oral; conditions: in vivo
[29] = Half life in beagle dog at 2 mg/kg, iv; type: ADME, organism-based, Canis lupus familiaris; design: dose 2 mg/kg, route intravenous; conditions: in vivo
[30] = Half life in beagle dog at 10 mg/kg, po; type: ADME, organism-based, Canis lupus familiaris; design: dose 10 mg/kg, route oral; conditions: in vivo
[31] = Oral bioavailability in Sprague-Dawley rat at 10 mg/kg; type: ADME, organism-based; conditions: in vivo
[32] = Oral bioavailability in beagle dog at 10 mg/kg; type: ADME, organism-based, Canis lupus familiaris; conditions: in vivo
[33] = Tmax in Balb/c mouse at 20 mg/kg, po; type: ADME, organism-based; design: dose 20 mg/kg, route oral; conditions: in vivo
[34] = Tmax in Sprague-Dawley rat at 10 mg/kg, po; type: ADME, organism-based; design: dose 10 mg/kg, route oral; conditions: in vivo
[35] = Tmax in beagle dog at 10 mg/kg, po; type: ADME, organism-based, Canis lupus familiaris; design: dose 10 mg/kg, route oral; conditions: in vivo
[36] = Cmax in Balb/c mouse at 20 mg/kg, po; type: ADME, organism-based; design: dose 20 mg/kg, route oral; conditions: in vivo
[37] = Initial plasma concentration in Sprague-Dawley rat at 2 mg/kg, iv; type: ADME, organism-based; design: dose 2 mg/kg, route intravenous
[38] = Cmax in Sprague-Dawley rat at 10 mg/kg, po; type: ADME, organism-based; design: dose 10 mg/kg, route oral; conditions: in vivo
[39] = Initial plasma concentration in beagle dog at 2 mg/kg, iv; type: ADME, organism-based, Canis lupus familiaris; design: dose 2 mg/kg, route intravenous
[40] = Cmax in beagle dog at 10 mg/kg, po; type: ADME, organism-based, Canis lupus familiaris; design: dose 10 mg/kg, route oral; conditions: in vivo

T1 sequence (Q9H3N8 whole entry): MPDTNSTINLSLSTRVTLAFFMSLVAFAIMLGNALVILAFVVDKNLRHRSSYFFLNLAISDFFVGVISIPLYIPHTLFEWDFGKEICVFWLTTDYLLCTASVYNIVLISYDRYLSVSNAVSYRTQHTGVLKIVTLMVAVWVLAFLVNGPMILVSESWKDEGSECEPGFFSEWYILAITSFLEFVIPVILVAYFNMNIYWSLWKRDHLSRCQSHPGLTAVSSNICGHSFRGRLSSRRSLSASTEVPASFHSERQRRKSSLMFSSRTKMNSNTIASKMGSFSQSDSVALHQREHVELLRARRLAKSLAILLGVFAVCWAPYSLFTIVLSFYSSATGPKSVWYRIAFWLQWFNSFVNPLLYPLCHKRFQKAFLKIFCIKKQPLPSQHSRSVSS

Compound: CCc1cc(N2CC[C@@H](N)C2)nc(N)n1
- EC50 (Histamine H4 receptor [1]): > 10000 nM
- Kb (Histamine H4 receptor [2]): 12.6 nM

Compound: CCc1cc(N2CC[C@@H](NC)C2)nc(N)n1
- EC50 (Histamine H4 receptor [1]): > 10000 nM
- Kb (Histamine H4 receptor [2]): 10 nM
- Ki (Histamine H4 receptor [3]): 62 nM
- Kb (Histamine H4 receptor [4]): 50.1 nM
- Ki (Histamine H3 receptor): 670 nM
- half-life [5]: > 2 h
- half-life [6]: 1.05 h
- INH [7]: > 10 µM
- Papp A→B [8]: 54 ×10⁻⁶ cm/s
- Papp B→A [9]: 14 ×10⁻⁶ cm/s
- fraction unbound [10]: 0.26
- half-life [11]: 5.3 h
- AUC [12]: 11 µM·h
- clearance [13]: 5 mL/min/kg
- Vd [14]: 6.3 L/kg
- bioavailability [15]: 50%
- half-life [16]: 9.7 h
- Cmax [17]: 1.5 µM
- inhibition (Mus musculus): Active

Compound: CN[C@@H]1CCN(c2cc(C(F)(F)F)nc(N)n2)C1
- Ki (Histamine H4 receptor [18]): > 10000 nM

Compound: CN[C@@H]1CCN(c2cc(C3CCC3)nc(N)n2)C1
- Ki (Histamine H4 receptor [18]): 2.4 nM
- EC50 (Histamine H4 receptor [1]): > 10000 nM
- Kb (Histamine H4 receptor [2]): 0.398 nM

Compound: CN[C@H]1CN(c2cc(C3CCCC3)nc(N)n2)C[C@@H]1O (relative stereo)
- Ki (Histamine H4 receptor [18]): 30 nM
- EC50 (Histamine H4 receptor [1]): > 10000 nM
- Kb (Histamine H4 receptor [2]): 10 nM

Compound: Nc1nc(C2CCCC2)cc(N2C[C@H]3NCCO[C@@H]3C2)n1 (racemic)
- Ki (Histamine H4 receptor [18]): 56 nM
- EC50 (Histamine H4 receptor [1]): > 10000 nM
- Kb (Histamine H4 receptor [2]): 126 nM

Compound: CC(C)(C)c1cc(N2CC[C@@H](N)C2)nc(N)n1
- Ki (Histamine H4 receptor [18]): 9.4 nM
- EC50 (Histamine H4 receptor [1]): > 10000 nM
- Kb (Histamine H4 receptor [2]): 5.01 nM

Compound: CN1C[C@@H]2CN(c3cc(C4CCCC4)nc(N)n3)C[C@@H]2C1
- EC50 (Histamine H4 receptor [1]): > 10000 nM
- Kb (Histamine H4 receptor [2]): 20 nM

Compound: Nc1nc(Cc2ccccc2)cc(N2CC[C@@H](N)C2)n1
- Ki (Histamine H4 receptor [18]): 100 nM

Compound: CN[C@@H]1CCN(c2cc(C3CCCCC3)nc(N)n2)C1
- Ki (Histamine H4 receptor [18]): 2.3 nM
- EC50 (Histamine H4 receptor [1]): > 10000 nM
- Kb (Histamine H4 receptor [2]): < 0.1 nM

Compound: Nc1nc(C2CCCC2)cc(N2C[C@H]3CCCN[C@H]3C2)n1
- Ki (Histamine H4 receptor [18]): 1.8 nM
- EC50 (Histamine H4 receptor [1]): > 10000 nM
- Kb (Histamine H4 receptor [2]): < 0.1 nM

Compound: CN1CCN(C(=O)c2nc3cc(Cl)ccc3[nH]2)CC1
- Ki (Histamine H4 receptor [18]): 20 nM

Compound: Nc1nc(C2CCCC2)cc(N2C[C@@H]3NCCO[C@@H]3C2)n1 (relative stereo)
- Ki (Histamine H4 receptor [18]): 520 nM

Compound: CN[C@@H]1CCN(c2cc(Cc3ccccc3)nc(N)n2)C1
- AUC [19]: 60 µM·h
- AUC [20]: 11 µM·h
- AUC [21]: 27.8 µM·h
- AUC (Canis familiaris): 8.1 µM·h
- AUC [22]: 45 µM·h
- CL (Rattus norvegicus [23]): 5.5 mL/min/kg
- Vdss (Rattus norvegicus [24]): 6.3 L/kg
- Vd [25]: 15.1 L/kg
- half-life [26]: 5.2 h
- t1/2 (Rattus norvegicus [27]): 5.3 h
- half-life [28]: 9.3 h
- half-life [29]: 9.3 h
- half-life [30]: 10 h
- bioavailability [31]: 50%
- bioavailability [32]: 112%
- EC50 (Histamine H4 receptor [1]): > 10000 nM
- Kb (Histamine H4 receptor [2]): 10 nM
- Tmax [33]: 0.5 h
- Tmax [34]: 5 h
- Tmax [35]: 0.6 h
- Cmax [36]: 8.5 µM
- C0 [37]: 19 µM
- Cmax [38]: 1.6 µM
- C0 [39]: 2.5 µM
- Cmax [40]: 4.2 µM

Compound: CN[C@@H]1CCN(c2cc(C3CCCC3)nc(N)n2)C1
- Ki (Histamine H4 receptor [18]): 1.1 nM
- EC50 (Histamine H4 receptor [1]): > 10000 nM
- Kb (Histamine H4 receptor [2]): 0.251 nM

Compound: CN[C@@H]1CCN(c2cc(C(C)C)nc(N)n2)C1
- EC50 (Histamine H4 receptor [1]): > 10000 nM
- Kb (Histamine H4 receptor [2]): 12.6 nM
